Compound activity: PubChem, Johns Hopkins Ion Channel Center
Kir21 block = inhibitors of mouse Kir2.1 inward-rectifier potassium channel. HEK293-Kir2.1, FluxOR thallium flux fluorescence; stronger effect = lower value. B-score at 10 µM. hit rate 0.85% among 310,000. AID 1672;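 active means fluorescence ratio B-score at or below minus 3 SD of library scores, with starting-brightness B-score within 2 SD, cut at about -4.2 in these data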;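 further: channel flux triggered by added potassium and thallium sulfate stimulus; B-score of peak minus minimum fluorescence over baseline after thallium stimulus; more negative B-score means stronger Kir2.1 block with less thallium influx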
hERG protect = shields human hERG channel from block by proarrhythmic agents; CHO-hERG, FluxOR thallium flux, dofetilide IC70 present; activation (rescue from dofetilide block), less the hit threshold, % at 10 µM; hit rate 0.51% among 310,000; AID 1511;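 active means activation above the mean of controls blocked by dofetilide plus 5 SD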;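 further: thallium influx through hERG after potassium depolarization seen as dye fluorescence rise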
KCNQ1 block = inhibitors of human KCNQ1 potassium channel; P51787; CHO-K1 KCNQ1, FluxOR thallium flux fluorescence; stronger effect = higher value; B-score at 10 µM; hit rate 1.3% among 310,000; AID 2642;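 active means compounds whose thallium flux B-score, printed positive for inhibition, exceeds three library SD while starting fluorescence stays within three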;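 further: channel opened by potassium depolarization with thallium stimulus after 20 min compound exposure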
KCNQ1 pot = potentiates or activates the human KCNQ1 potassium channel; CHO-K1 KCNQ1, thallium flux FluxOR fluorescence; stronger effect = higher value; B-score at 10 µM; hit rate 0.35% among 310,000; P51787;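 active means fluorescence ratio B-score, a plate-corrected score, at least three library SD, with initial intensity B-score within 5 SD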
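System: Stable KCNQ1 CHO-K1 line | Incubation: 90 min dye loading and 20 min compound exposure, both at room temperature | Measure: Ratio B score | Medium: Assay buffer for compound exposure, DMSO matched across wells | Compound dosing: Single-concentration screen | Probe or stimulus: K+/Tl+ depolarizing stimulus | Measured by: Kinetic FluxOR fluorescence, 10 s baseline plus 110 s post-stimulus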
KCNK3 block = human KCNK3 channel inhibition, primary screen | B-score at 10 µM | CHO-KCNK3 thallium flux, FluxOR fluorescence; stronger effect = lower value | hit rate 0.84% among 340,000;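 active means B-score under library mean minus 4 SD, starting fluorescence ratio at most library mean plus 5 SD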;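 further: more negative B-score means stronger inhibition of thallium flux through KCNK3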
KCNK9 block = inhibitors of human KCNK9 two-pore domain potassium channel; B-score at 10 µM; hit rate 1.2% among 310,000; AID 488922; Q9NPC2; HEK293 KCNK9, FluxOR thallium flux fluorescence; stronger effect = lower value;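 active means ratio B-score over 3 SD below the library mean, with starting fluorescence within 5 SD of its mean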;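 further: negative B-score means less thallium flux so channel inhibition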
Target sequence (Q9NPC2 whole entry, looked up, the tested form may be a part): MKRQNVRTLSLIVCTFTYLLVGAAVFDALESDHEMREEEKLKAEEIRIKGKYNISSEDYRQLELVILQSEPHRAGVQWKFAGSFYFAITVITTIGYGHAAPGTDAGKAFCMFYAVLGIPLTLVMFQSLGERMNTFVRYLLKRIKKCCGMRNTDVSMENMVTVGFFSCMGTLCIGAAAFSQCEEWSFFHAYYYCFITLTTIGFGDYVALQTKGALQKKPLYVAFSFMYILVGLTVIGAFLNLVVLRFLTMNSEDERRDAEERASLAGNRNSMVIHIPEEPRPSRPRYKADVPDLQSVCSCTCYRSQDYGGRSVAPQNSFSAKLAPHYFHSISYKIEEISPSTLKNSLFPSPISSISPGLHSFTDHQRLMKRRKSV
KCNK9 inh conf = confirmation of human KCNK9 potassium channel inhibitors; shares compounds with KCNK9 block; hit rate 43% among 4,900; inhibition, % at 10 µM; AID 492992; HEK293 KCNK9 cells, FluxOR thallium flux fluorescence;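 active means thallium signal inhibited by more than 5 SD of the compound-free buffer control wells, on both duplicate plates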;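 further: 0% = assay buffer control wells without compound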
Kir21 sel = selectivity of KCNK9 modulators against mouse Kir2.1; shares compounds with KCNK9 block; Kir2.1 cells, FluxOR thallium flux fluorescence; inhibition, % at 10 µM; hit rate 4% among 4,900; AID 492993;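 active means thallium signal drop more than 5 SD beyond the mean of the no-compound control wells, seen in both duplicate plates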;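 further: signal is fluorescence rise after thallium addition divided by baseline fluorescence; plate controls were assay buffer only for no effect and full block by chlorpromazine control for full effect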
HEK293 Tl ctr = non-induced cell nonspecific activity of KCNK9 modulators. shares compounds with KCNK9 block. non-induced KCNK9-HEK293, FluxOR thallium flux. inhibition, % at 10 µM. hit rate 40% among 4,900;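 active means thallium signal drop beyond 5 SD of the untreated control mean, on both duplicate plates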;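 further: plate controls were buffer only IC0 wells for no effect and SID17386958 at its maximal inhibitory level for full effect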
KCNK3 confirm = confirmation of human KCNK3 two-pore domain potassium channel inhibitors; AID 651638; ratio percent of control, % at 10 µM; hit rate 99% among 2,400; CHO-KCNK3 thallium flux, FluxOR fluorescence; 0% buffer, 100% carvedilol maximal block; shares compounds with KCNK3 block;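 active means ratio percent of control, averaged over triplicates, above buffer control mean plus 5 SD, cut at about 64% in these data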;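 further: ratio is the fluorescence rise from min to max over baseline after thallium stimulus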
KCNK3 noninduced = KCNK3 inhibitor counter-screen hit in non-induced cells | hit rate 40% among 2,400 | thallium flux ratio (lower = more inhibition) at 10 µM | shares compounds with KCNK3 block | non-induced KCNK3 parental cells, FluxOR thallium flux; stronger effect = lower value;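 active means thallium flux ratio, averaged over three wells, more than 5 SD below the buffer control mean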;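 further: host cells are CHO cells without KCNK3 induction; ratio is peak minus trough fluorescence over baseline then normalized to buffer controls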
Active calls of the source: *; i = inactive; · = no result given. Most compounds without a hit are left out; they make up all but 3.7% or so of the library.

SMILES	Kir21 block	hERG protect	KCNQ1 block	KCNQ1 pot	KCNK3 block	KCNK9 block	KCNK9 inh conf	Kir21 sel	HEK293 Tl ctr	KCNK3 confirm	KCNK3 noninduced
Cc1cccc(OCC(=O)Nc2ccccc2N2CCCCC2)c1	-0.49	-9.7	i	i	-9.91*	-9.92*	77.0%*	i	47.0%*	98.3*	i
CCn1c(=O)c2sccc2n(Cc2ccccc2)c1=O	-1.65	-5.5	i	i	i	i	·	·	·	·	·
O=C(Cc1ccc(Cl)cc1)Nc1cccc(-c2nnc(-c3ccco3)o2)c1	-0.35	-0.7	i	i	i	i	·	·	·	·	·
Cc1ccc(NC(=O)c2sc3ccccc3c2Cl)nc1	0.05	-6.4	i	i	i	-15.1*	55.5%*	i	30.0%*	87.3*	i
Cc1cc2nc(-c3cccc(NC(=O)c4ccc(Br)o4)c3)oc2cc1C	0.32	-9.1	i	i	-9.51*	-9.83*	37.5%*	i	i	121.0*	0.143*
CCCOC(=O)c1ccc(NC(=O)CN(C)Cc2cccs2)cc1	-1.61	-11.0	i	i	-10.4*	-12.3*	50.0%*	i	i	93.7*	i
C=CC[n+]1c(/C=C2\C=Cc3cc(C)ccc3N2CC)ccc2ccccc21	-6.53*	-33.4	16*	i	-16.1*	-13.3*	78.5%*	88.0%*	63.0%*	146.3*	0.112*
Cc1cc(C)c(OCC(=O)Nc2ccccc2N2CCCCC2)c(C)c1	0.85	-10.0	i	i	i	i	·	·	·	·	·
COC(=O)C1CC2=C(CCCC2=O)N(Cc2ccccc2)C1=O (stereo not drawn)	·	·	·	·	i	·	·	·	·	·	·
CCOc1ccc(-c2cc(N3C(=O)Nc4ccccc4N3O)n[nH]2)cc1	0.18	-1.9	i	i	i	i	·	·	·	·	·
O=C(OCc1ccc(Cl)cc1)c1cccnc1Cl	0.73	-3.2	i	i	i	i	·	·	·	·	·
c1coc(CN(Cc2ccco2)c2ncnc3c2oc2ccccc23)c1	0.05	-9.1	i	i	-12.1*	-18.3*	70.5%*	i	i	138.7*	0.142*
CCOC(=O)c1cc(-c2ccc(Cl)cc2)nc2c1c(C)nn2CCC#N	-1.09	-3.4	i	i	-9.3*	-13*	52.5%*	i	31.5%*	124.7*	0.131*
COc1ccc(/C=C/C(=O)OCC(=O)NC2CC2)c(OC)c1	·	·	·	·	i	·	·	·	·	·	·
C=CCOC(=O)C1=C(C)NC(SCC)=C(C#N)C1c1ccc(Cl)cc1 (stereo not drawn)	0.02	-3.1	9*	i	-8.75*	-8.35*	i	i	40.0%*	116.3*	i
CSc1cccc(NC(=O)C2CCN(C(=O)c3ccccc3C)CC2)c1	-1.86	-8.2	i	i	i	i	i	i	i	·	·
Cc1ccc(S(=O)(=O)N2CCOCC2)cc1C(=O)Nc1ccc2c(c1)OCCO2	·	·	·	·	i	·	·	·	·	·	·
N#C/C(=C/c1ccc(N2CCCCC2)o1)c1cccc(F)c1	-2.23	-26.4	i	i	-14.3*	-10.4*	77.5%*	i	72.5%*	170.3*	0.0793*
